{"source": "ChEMBL document CHEMBL5154945", "about": "“Discovery and Optimization of Pyrrolopyrimidine Derivatives as Selective Disruptors of the Perinucleolar Compartment, a Marker of Tumor Progression toward Metastasis” (J Med Chem, 2022)", "key": {"Histamine H1 receptor": {"target": "Histamine H1 receptor (Homo sapiens, UniProt P35367)", "sequence (P35367 whole entry)": "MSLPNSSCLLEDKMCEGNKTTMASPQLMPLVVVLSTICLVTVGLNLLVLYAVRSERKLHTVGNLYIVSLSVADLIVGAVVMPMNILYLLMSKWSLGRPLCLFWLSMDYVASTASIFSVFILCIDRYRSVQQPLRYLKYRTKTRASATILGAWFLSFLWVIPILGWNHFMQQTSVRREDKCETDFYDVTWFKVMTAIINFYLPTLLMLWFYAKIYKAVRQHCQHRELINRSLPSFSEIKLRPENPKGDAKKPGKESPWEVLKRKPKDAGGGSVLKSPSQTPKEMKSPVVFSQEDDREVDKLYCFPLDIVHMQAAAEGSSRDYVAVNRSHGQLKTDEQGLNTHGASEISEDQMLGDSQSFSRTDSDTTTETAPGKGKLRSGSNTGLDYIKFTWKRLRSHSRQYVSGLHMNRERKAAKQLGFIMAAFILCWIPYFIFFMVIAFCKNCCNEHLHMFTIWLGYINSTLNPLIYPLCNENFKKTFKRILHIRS", "experiment": "Binding affinity to H1 receptor (unknown origin) by radioligand displacement assay"}, "[1]": {"target": "5-hydroxytryptamine receptor 6 (Homo sapiens) (UniProt P50406)", "sequence (P50406 whole entry)": "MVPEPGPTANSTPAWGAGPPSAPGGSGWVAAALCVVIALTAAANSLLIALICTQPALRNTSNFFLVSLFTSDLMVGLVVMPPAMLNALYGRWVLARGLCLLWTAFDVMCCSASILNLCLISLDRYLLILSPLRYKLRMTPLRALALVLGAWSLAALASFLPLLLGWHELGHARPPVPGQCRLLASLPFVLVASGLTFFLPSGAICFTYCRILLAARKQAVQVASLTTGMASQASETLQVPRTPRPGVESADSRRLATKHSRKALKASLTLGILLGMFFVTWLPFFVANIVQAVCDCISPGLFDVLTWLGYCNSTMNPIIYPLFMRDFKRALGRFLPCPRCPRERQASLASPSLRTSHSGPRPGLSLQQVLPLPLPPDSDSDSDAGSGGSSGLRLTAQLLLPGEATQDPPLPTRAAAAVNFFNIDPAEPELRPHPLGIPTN", "experiment": "Binding affinity to 5-HT6 receptor (unknown origin) at 10000 nM by radioligand displacement assay relative to control"}, "K562": {"system": "K562", "experiment": "Anticancer activity against human K562 cells assessed as cell growth inhibition", "assay_type": "functional, cell-based", "conditions": "dose 1-100 µM, DDE = dose-dependent effect"}, "[2]": {"target": "Alpha-2B adrenergic receptor (Homo sapiens) (UniProt P18089)", "sequence (P18089 whole entry)": "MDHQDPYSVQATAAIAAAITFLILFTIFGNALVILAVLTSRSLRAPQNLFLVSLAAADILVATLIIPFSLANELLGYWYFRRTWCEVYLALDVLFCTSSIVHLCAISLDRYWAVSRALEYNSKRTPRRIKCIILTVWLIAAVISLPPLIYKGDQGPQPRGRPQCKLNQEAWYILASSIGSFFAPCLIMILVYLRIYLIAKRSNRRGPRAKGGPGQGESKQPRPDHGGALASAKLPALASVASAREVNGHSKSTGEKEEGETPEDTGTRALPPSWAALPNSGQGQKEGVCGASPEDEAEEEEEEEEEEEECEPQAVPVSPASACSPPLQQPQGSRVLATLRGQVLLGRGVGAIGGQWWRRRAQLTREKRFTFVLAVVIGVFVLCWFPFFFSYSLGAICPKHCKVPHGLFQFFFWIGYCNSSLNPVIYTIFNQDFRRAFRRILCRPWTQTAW", "experiment": "Binding affinity to alpha2B receptor (unknown origin) at 10000 nM by radioligand displacement assay relative to control"}, "[3]": {"experiment": "Clast in male C57BL/6 mouse at 50 mg/kg, ip at 48 hrs by LC-MS/MS analysis", "conditions": "in vivo"}, "HCC 2998": {"system": "HCC 2998", "experiment": "Anticancer activity against human HCC 2998 cells assessed as cell growth inhibition", "assay_type": "functional, cell-based", "conditions": "dose 1-100 µM, DDE = dose-dependent effect"}, "SW-620": {"system": "SW-620", "experiment": "Anticancer activity against human SW-620 cells assessed as cell growth inhibition", "assay_type": "functional, cell-based", "conditions": "dose 1-100 µM, DDE = dose-dependent effect"}, "CAKI-1": {"system": "CAKI-1", "experiment": "Anticancer activity against human CAKI-1 cells assessed as cell growth inhibition", "assay_type": "functional, cell-based", "conditions": "dose 1-100 µM, DDE = dose-dependent effect"}, "Malme-3M": {"system": "Malme-3M", "experiment": "Anticancer activity against human Malme-3M cells assessed as cell growth inhibition", "assay_type": "functional, cell-based", "conditions": "dose 1-100 µM, DDE = dose-dependent effect"}, "[4]": {"target": "Muscarinic acetylcholine receptor M4 (Homo sapiens) (UniProt P08173)", "experiment": "Binding affinity to M4 receptor (unknown origin) at 10000 nM by radioligand displacement assay relative to control"}, "[5]": {"target": "Delta-type opioid receptor (Homo sapiens) (UniProt P41143)", "experiment": "Binding affinity to DOR receptor (unknown origin) at 10000 nM by radioligand displacement assay relative to control"}, "[6]": {"target": "5-hydroxytryptamine receptor 1E (Homo sapiens) (UniProt P28566)", "sequence (P28566 whole entry)": "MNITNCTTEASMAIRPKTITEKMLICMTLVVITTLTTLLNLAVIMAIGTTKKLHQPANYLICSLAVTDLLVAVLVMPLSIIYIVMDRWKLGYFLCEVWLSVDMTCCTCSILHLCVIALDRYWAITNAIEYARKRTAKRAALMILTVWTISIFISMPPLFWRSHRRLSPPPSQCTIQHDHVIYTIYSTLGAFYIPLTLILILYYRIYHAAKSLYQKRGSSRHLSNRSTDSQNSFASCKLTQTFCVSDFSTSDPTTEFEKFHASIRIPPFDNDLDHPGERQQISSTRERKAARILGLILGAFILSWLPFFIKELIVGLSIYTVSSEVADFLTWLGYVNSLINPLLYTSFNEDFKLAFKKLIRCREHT", "experiment": "Binding affinity to 5-HT1E receptor (unknown origin) at 10000 nM by radioligand displacement assay relative to control"}, "MCF7": {"system": "MCF7", "experiment": "Anticancer activity against human MCF7 cells assessed as cell growth inhibition", "assay_type": "functional, cell-based", "conditions": "dose 1-100 µM, DDE = dose-dependent effect"}, "PC-3M [7]": {"system": "PC-3M", "experiment": "Antiproliferative activity against human PC-3M cells expressing PTB/GFP fusion protein assessed as disruption of RNA synthesis marker NOPP140 at 1 uM measured after 1 hr by DAPI staining based immunofluorescence microscopy", "assay_type": "functional, cell-based", "in_short": "(§1)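 50,000 PC3M cells on chamber slides were treated with 1 μM compound for 1 h at 37 °C, then fixed in 4% paraformaldehyde for 15 min, permeabilized with 0.3% Triton X-100 and blocked in 3% BSA. Primary antibodies were anti-RPA194 (1:200) and anti-NOPP140 (1:100), overnight at 4 °C, followed by secondary antibodies and DAPI mounting. Confocal images at 63×, three images of about 200 cells per group; counts of bright objects were normalized to DAPI-stained nuclei.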"}, "PC-3M [8]": {"system": "PC-3M", "experiment": "Antiproliferative activity against human PC-3M cells expressing PTB/GFP fusion protein assessed as disruption of RNA synthesis marker RP-194 at 1 uM and measured after 1 hr by DAPI staining based immunofluorescence microscopy", "assay_type": "functional, cell-based", "in_short": "as §1"}, "[9]": {"experiment": "Cmax in female BALB/c mouse at 25 mg/kg, ip at 30 min by L-MS/MS analysis", "assay_type": "ADME, organism-based", "design": "dose 25 mg/kg, time 30 min, route ip", "conditions": "in vivo, 0.5 h", "in_short": "(§2)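 Fed female BALB/c mice, about 6–8 weeks old and 25–30 g, received a single IP dose of 5 or 25 mpk in NMP/PEG400/HP-β-CD aqueous vehicle (0.5 mg/mL for the 5 mpk dose). Three mice per time point were sampled up to 48 h by retro-orbital bleed under isoflurane into K2EDTA. Plasma was spun at 2000 g, 4 °C, frozen at -80 °C, and assayed by LC/MS/MS.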"}, "[10]": {"target": "D(2) dopamine receptor (Homo sapiens) (UniProt P14416)", "sequence (P14416 whole entry)": "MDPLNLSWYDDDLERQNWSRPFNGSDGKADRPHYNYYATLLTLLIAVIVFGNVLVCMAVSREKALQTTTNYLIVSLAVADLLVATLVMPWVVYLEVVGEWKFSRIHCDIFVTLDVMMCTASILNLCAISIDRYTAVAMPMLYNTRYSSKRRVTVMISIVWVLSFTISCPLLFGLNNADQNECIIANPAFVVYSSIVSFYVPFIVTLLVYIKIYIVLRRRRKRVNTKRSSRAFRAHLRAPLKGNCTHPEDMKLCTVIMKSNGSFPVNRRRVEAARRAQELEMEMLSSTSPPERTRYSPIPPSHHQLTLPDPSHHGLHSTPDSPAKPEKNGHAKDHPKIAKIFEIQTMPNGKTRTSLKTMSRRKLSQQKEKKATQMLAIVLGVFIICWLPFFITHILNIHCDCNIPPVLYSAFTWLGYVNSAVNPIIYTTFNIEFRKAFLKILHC", "experiment": "Binding affinity to D2 receptor (unknown origin) at 10000 nM by radioligand displacement assay relative to control"}, "OVCAR-4": {"system": "OVCAR-4", "experiment": "Anticancer activity against human OVCAR-4 cells assessed as cell growth inhibition", "assay_type": "functional, cell-based", "conditions": "dose 1-100 µM, DDE = dose-dependent effect"}, "[11]": {"experiment": "Cmax in female BALB/c mouse at 5 mg/kg, ip at 30 min by LC-MS/MS analysis", "assay_type": "ADME, organism-based", "design": "time 30 min, dose 5 mg/kg, route ip", "conditions": "in vivo, 0.5 h", "in_short": "as §2"}, "SNB-19": {"system": "SNB-19", "experiment": "Anticancer activity against human SNB-19 cells assessed as cell growth inhibition", "assay_type": "functional, cell-based", "conditions": "dose 1-100 µM, DDE = dose-dependent effect"}, "MDA-MB-468": {"system": "MDA-MB-468", "experiment": "Anticancer activity against human MDA-MB-468 cells assessed as cell growth inhibition", "assay_type": "functional, cell-based", "conditions": "dose 1-100 µM, DDE = dose-dependent effect"}, "TK-10": {"system": "TK-10", "experiment": "Anticancer activity against human TK-10 cells assessed as cell growth inhibition", "assay_type": "functional, cell-based", "conditions": "dose 1-100 µM, DDE = dose-dependent effect"}, "[12]": {"target": "5-hydroxytryptamine receptor 2C (Homo sapiens) (UniProt P28335)", "sequence (P28335 whole entry)": "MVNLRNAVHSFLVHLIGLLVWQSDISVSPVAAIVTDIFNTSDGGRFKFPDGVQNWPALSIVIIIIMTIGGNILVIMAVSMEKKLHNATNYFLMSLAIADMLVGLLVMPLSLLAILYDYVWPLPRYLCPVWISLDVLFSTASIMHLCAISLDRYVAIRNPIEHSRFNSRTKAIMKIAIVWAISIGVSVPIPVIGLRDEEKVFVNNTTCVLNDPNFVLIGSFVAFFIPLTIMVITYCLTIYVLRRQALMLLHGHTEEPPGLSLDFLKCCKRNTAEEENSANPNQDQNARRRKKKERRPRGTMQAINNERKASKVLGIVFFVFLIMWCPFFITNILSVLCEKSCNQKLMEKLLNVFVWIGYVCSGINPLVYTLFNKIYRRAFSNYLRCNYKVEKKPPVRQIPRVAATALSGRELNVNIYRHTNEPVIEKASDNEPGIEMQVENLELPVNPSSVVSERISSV", "experiment": "Binding affinity to 5-HT2C receptor (unknown origin) at 10000 nM by radioligand displacement assay relative to control"}, "UACC-257": {"system": "UACC-257", "experiment": "Anticancer activity against human UACC-257 cells assessed as cell growth inhibition", "assay_type": "functional, cell-based", "conditions": "dose 1-100 µM, DDE = dose-dependent effect"}, "IGROV-1": {"system": "IGROV-1", "experiment": "Anticancer activity against human IGROV-1 cells assessed as cell growth inhibition", "assay_type": "functional, cell-based", "conditions": "dose 1-100 µM, DDE = dose-dependent effect"}, "HCT-15": {"system": "HCT-15", "experiment": "Anticancer activity against human HCT-15 cells assessed as cell growth inhibition", "assay_type": "functional, cell-based", "conditions": "dose 1-100 µM, DDE = dose-dependent effect"}, "[13]": {"target": "Sigma non-opioid intracellular receptor 1 (Homo sapiens) (UniProt Q99720)", "sequence (Q99720 whole entry)": "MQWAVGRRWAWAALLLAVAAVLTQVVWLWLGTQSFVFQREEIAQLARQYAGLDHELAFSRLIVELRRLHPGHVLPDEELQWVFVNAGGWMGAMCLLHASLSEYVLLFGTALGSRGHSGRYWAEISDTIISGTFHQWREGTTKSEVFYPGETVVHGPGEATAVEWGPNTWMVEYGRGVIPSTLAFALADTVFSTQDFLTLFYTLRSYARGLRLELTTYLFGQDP", "experiment": "Binding affinity to sigma1 receptor (unknown origin) at 10000 nM by radioligand displacement assay relative to control"}, "[14]": {"target": "5-hydroxytryptamine receptor 2A (Homo sapiens) (UniProt P28223)", "experiment": "Binding affinity to 5-HT2A receptor (unknown origin) at 10000 nM by radioligand displacement assay relative to control"}, "RXF 393": {"system": "RXF 393", "experiment": "Anticancer activity against human RXF 393 cells assessed as cell growth inhibition", "assay_type": "functional, cell-based", "conditions": "dose 1-100 µM, DDE = dose-dependent effect"}, "OVCAR-8": {"system": "OVCAR-8", "experiment": "Anticancer activity against human OVCAR-8 cells assessed as cell growth inhibition", "assay_type": "functional, cell-based", "conditions": "dose 1-100 µM, DDE = dose-dependent effect"}, "[15]": {"target": "Alpha-1D adrenergic receptor (Homo sapiens, UniProt P25100)", "sequence (P25100 whole entry)": "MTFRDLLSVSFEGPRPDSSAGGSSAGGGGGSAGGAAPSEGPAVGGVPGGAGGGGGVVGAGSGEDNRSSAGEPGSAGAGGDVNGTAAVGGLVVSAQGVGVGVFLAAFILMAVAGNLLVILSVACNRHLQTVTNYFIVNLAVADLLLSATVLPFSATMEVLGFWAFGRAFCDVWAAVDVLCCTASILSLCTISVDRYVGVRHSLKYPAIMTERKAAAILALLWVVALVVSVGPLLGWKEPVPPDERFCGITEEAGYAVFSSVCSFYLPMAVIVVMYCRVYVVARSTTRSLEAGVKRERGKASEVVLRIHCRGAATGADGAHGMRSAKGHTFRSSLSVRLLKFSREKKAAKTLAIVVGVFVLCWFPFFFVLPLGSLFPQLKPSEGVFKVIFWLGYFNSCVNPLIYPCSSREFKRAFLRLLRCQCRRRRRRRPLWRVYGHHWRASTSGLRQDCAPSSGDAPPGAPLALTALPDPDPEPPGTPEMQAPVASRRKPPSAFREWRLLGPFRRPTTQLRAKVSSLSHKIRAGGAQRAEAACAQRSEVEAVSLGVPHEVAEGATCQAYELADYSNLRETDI", "experiment": "Binding affinity to alpha1D receptor (unknown origin) by radioligand displacement assay"}, "[16]": {"target": "Beta-2 adrenergic receptor (Homo sapiens) (UniProt P07550)", "sequence (P07550 whole entry, looked up)": "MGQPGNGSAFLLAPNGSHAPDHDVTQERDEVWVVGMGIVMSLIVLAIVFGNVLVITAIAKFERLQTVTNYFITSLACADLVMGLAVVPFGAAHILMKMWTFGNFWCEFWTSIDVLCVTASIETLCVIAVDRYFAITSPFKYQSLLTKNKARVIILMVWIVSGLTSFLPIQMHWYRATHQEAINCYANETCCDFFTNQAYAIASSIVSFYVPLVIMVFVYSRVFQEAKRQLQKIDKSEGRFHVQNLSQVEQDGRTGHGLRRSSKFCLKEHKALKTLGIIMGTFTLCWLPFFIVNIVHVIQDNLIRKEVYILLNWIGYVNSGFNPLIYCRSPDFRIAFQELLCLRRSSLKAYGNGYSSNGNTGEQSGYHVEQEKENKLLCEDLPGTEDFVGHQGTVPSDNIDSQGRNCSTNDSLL", "experiment": "Binding affinity to beta2 receptor (unknown origin) at 10000 nM by radioligand displacement assay relative to control"}, "HT-29": {"system": "HT-29", "experiment": "Anticancer activity against human HT-29 cells assessed as cell growth inhibition", "assay_type": "functional, cell-based", "conditions": "dose 1-100 µM, DDE = dose-dependent effect"}, "NCI/ADR-RES": {"system": "NCI/ADR-RES", "experiment": "Anticancer activity against human NCI/ADR-RES cells assessed as cell growth inhibition", "assay_type": "functional, cell-based", "conditions": "dose 1-100 µM, DDE = dose-dependent effect"}, "UO-31": {"system": "UO-31", "experiment": "Anticancer activity against human UO-31 cells assessed as cell growth inhibition", "assay_type": "functional, cell-based", "conditions": "dose 1-100 µM, DDE = dose-dependent effect"}, "[17]": {"target": "Muscarinic acetylcholine receptor M3 (Homo sapiens) (UniProt P20309)", "sequence (P20309 whole entry, looked up)": "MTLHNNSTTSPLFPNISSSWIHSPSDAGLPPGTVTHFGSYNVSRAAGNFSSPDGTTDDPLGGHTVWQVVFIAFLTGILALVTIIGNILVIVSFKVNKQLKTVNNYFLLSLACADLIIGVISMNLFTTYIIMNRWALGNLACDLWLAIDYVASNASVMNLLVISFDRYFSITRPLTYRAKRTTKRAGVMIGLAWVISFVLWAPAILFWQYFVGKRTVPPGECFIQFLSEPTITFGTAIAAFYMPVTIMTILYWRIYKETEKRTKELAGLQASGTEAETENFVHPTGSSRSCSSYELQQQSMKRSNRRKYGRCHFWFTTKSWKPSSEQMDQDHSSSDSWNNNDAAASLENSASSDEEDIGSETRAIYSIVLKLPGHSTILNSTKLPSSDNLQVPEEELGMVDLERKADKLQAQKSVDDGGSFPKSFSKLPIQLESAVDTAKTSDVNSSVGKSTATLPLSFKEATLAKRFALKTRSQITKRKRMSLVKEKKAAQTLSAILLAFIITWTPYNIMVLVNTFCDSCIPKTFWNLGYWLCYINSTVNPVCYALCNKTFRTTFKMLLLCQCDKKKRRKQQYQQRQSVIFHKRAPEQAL", "experiment": "Binding affinity to M3 receptor (unknown origin) at 10000 nM by radioligand displacement assay relative to control"}, "MDA-MB-435": {"system": "MDA-MB-435", "experiment": "Anticancer activity against human MDA-MB-435 cells assessed as cell growth inhibition", "assay_type": "functional, cell-based", "conditions": "dose 1-100 µM, DDE = dose-dependent effect"}, "[18]": {"target": "Alpha-2A adrenergic receptor (Homo sapiens) (UniProt P08913)", "sequence (P08913 whole entry)": "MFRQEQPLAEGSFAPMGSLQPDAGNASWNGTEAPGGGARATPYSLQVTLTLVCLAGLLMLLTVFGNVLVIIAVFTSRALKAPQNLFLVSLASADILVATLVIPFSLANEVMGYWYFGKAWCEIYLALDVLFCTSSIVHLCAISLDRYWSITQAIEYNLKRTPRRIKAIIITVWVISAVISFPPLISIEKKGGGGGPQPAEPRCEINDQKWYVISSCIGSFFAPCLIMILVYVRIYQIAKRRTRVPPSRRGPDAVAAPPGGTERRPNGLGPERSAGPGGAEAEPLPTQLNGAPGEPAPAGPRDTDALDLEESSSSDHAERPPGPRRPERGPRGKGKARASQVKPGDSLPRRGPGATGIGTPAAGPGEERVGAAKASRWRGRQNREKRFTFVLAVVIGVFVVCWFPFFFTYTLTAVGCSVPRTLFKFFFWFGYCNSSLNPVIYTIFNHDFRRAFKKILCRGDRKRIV", "experiment": "Binding affinity to alpha2A receptor (unknown origin) at 10000 nM by radioligand displacement assay relative to control"}, "SF-539": {"system": "SF-539", "experiment": "Anticancer activity against human SF-539 cells assessed as cell growth inhibition", "assay_type": "functional, cell-based", "conditions": "dose 1-100 µM, DDE = dose-dependent effect"}, "[19]": {"target": "D(3) dopamine receptor (Homo sapiens) (UniProt P35462)", "experiment": "Binding affinity to D3 receptor (unknown origin) at 10000 nM by radioligand displacement assay relative to control"}}, "note": "Calls of active or inactive are those of the source. No cut-off for these calls is given here.", "data": [{"smiles": "N=c1c2c(-c3ccccc3)c(-c3ccccc3)n(Cc3ccccc3)c2ncn1[C@H]1CC[C@H](O)CC1", "note": "[ML-246]", "values": [{"measurement": "Ki", "setting": "Histamine H1 receptor", "value": 3.56, "unit": "µM"}, {"measurement": "Activity", "setting": "[1]", "value": "< 50", "unit": "%"}, {"measurement": "Activity", "setting": "K562", "value": "Dde"}, {"measurement": "Activity", "setting": "[2]", "value": "< 50", "unit": "%"}, {"measurement": "concentration at 48 h", "setting": "[3]", "value": 1320, "unit": "nM"}, {"measurement": "Activity", "setting": "HCC 2998", "value": "Dde"}, {"measurement": "Activity", "setting": "SW-620", "value": "Dde"}, {"measurement": "Activity", "setting": "CAKI-1", "value": "Dde"}, {"measurement": "Activity", "setting": "Malme-3M", "value": "Dde"}, {"measurement": "Activity", "setting": "[4]", "value": "< 50", "unit": "%"}, {"measurement": "Activity", "setting": "[5]", "value": "< 50", "unit": "%"}, {"measurement": "Activity", "setting": "[6]", "value": "< 50", "unit": "%"}, {"measurement": "Activity", "setting": "MCF7", "value": "Dde"}, {"measurement": "Activity", "setting": "PC-3M [7]", "value": "Active"}, {"measurement": "Activity", "setting": "PC-3M [8]", "value": "Active"}, {"measurement": "Cmax", "setting": "[9]", "value": 6170, "unit": "nM"}, {"measurement": "Activity", "setting": "[10]", "value": "< 50", "unit": "%"}, {"measurement": "Activity", "setting": "OVCAR-4", "value": "Dde"}, {"measurement": "Cmax", "setting": "[11]", "value": 910, "unit": "nM"}, {"measurement": "Activity", "setting": "SNB-19", "value": "Dde"}, {"measurement": "Activity", "setting": "MDA-MB-468", "value": "Dde"}, {"measurement": "Activity", "setting": "TK-10", "value": "Dde"}, {"measurement": "Activity", "setting": "[12]", "value": "< 50", "unit": "%"}, {"measurement": "Activity", "setting": "UACC-257", "value": "Dde"}, {"measurement": "Activity", "setting": "IGROV-1", "value": "Dde"}, {"measurement": "Activity", "setting": "HCT-15", "value": "Dde"}, {"measurement": "Activity", "setting": "[13]", "value": "< 50", "unit": "%"}, {"measurement": "Activity", "setting": "[14]", "value": "< 50", "unit": "%"}, {"measurement": "Activity", "setting": "RXF 393", "value": "Dde"}, {"measurement": "Activity", "setting": "OVCAR-8", "value": "Dde"}, {"measurement": "Ki", "setting": "[15]", "value": 3.26, "unit": "µM"}, {"measurement": "Activity", "setting": "[16]", "value": "< 50", "unit": "%"}, {"measurement": "Activity", "setting": "HT-29", "value": "Dde"}, {"measurement": "Activity", "setting": "NCI/ADR-RES", "value": "Dde"}, {"measurement": "Activity", "setting": "UO-31", "value": "Dde"}, {"measurement": "Activity", "setting": "[17]", "value": "< 50", "unit": "%"}, {"measurement": "Activity", "setting": "MDA-MB-435", "value": "Dde"}, {"measurement": "Activity", "setting": "[18]", "value": "< 50", "unit": "%"}, {"measurement": "Activity", "setting": "SF-539", "value": "Dde"}, {"measurement": "Activity", "setting": "[19]", "value": "< 50", "unit": "%"}]}]}
